Bioassay records as filed in PubChem BioAssay.
Only some compounds are listed: those with a hit (about 1.8% of all), similar ones and a draw of the others.
STAT3 inh = reduces IL-6 driven STAT3 reporter signal; U3A cells, IL-6 STAT3-luciferase reporter, luminescence; host cell line lacks STAT1; inhibition, % at 5.5 µM; actives 0.89% (n = 190,000);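 active = inhibition above the mean inhibition across all screened compounds plus 3 SD, cut at about 44% in these data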
PERK inhibitor = inhibitors of human PERK kinase | CHO PERK-DD fusion, SEAP luminescence translation reporter | inhibition, % at 5.6 µM | actives 0.17% (n = 220,000);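 active = inhibition above the mean inhibition of all tested compounds plus 3 SD, set separately per screening campaign, cut at about 2.9% in these data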;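 note: PERK kinase domain activated by AP20187 dimerizer at 100 nM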
Target sequence (Q9NZJ5 whole entry, looked up, the tested form may be a part): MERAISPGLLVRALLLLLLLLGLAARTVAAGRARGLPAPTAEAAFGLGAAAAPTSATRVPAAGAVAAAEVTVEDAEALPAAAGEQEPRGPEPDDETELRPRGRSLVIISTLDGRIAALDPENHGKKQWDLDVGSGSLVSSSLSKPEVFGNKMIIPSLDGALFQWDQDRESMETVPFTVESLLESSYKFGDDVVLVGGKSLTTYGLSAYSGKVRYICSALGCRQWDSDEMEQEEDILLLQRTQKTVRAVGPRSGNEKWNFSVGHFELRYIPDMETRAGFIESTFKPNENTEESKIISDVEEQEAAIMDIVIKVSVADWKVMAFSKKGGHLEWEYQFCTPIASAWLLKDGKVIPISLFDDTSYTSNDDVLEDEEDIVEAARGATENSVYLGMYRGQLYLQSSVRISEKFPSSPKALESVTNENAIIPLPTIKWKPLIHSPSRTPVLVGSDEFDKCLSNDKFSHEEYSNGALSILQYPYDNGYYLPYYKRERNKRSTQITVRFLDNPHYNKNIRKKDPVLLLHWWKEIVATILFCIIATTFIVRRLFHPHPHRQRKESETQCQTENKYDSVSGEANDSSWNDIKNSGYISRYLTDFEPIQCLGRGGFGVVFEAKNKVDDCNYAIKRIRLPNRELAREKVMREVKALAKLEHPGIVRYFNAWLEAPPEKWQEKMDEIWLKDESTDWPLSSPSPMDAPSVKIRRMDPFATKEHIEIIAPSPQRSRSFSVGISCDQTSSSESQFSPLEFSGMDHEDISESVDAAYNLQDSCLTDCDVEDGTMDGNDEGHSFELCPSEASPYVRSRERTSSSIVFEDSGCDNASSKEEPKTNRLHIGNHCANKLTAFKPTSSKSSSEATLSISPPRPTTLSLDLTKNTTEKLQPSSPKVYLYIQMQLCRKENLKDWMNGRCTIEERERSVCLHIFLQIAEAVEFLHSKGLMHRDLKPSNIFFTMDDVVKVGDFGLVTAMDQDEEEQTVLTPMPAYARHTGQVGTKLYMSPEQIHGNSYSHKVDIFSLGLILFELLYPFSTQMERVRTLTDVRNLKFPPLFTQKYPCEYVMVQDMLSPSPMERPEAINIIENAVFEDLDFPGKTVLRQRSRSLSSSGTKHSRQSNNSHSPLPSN
STAT1 blocker = reduces IFN-gamma driven STAT1 reporter signal; NIH 3T3 STAT1-luciferase reporter, luminescence; inhibition, % at 5.5 µM; actives 0.35% (n = 200,000); AID 920;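 active = inhibition above a set limit, the mean inhibition across all tested compounds plus 3 SD, cut at about 34% in these data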
STAT3 activator = activators of IL-6 induced STAT3 signaling; AID 871; actives 0.91% (n = 190,000); U3A cells, IL-6 STAT3-luciferase reporter, luminescence; 100% = signal with IL-6 EC80 alone; activation (% of control), % at 5.6 µM;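 active = activation above the screen-wide mean of compound activation plus 3 SD, cut at about 130% in these data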
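System – human U3A cells carrying STAT3-luciferase construct · Probe or stimulus – Interleukin-6, 33 ng/mL · Schedule – compound 1 h, then IL-6 6 h at 37 °C · Signal – luminescence from STAT3-driven luciferase reporter · Evaluation – percent of IL-6-only median luminescence · Benchmarks – IL-6-only high control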
A number is an active result; n = inactive; x = no result given.

SMILES	STAT3 inh	PERK inhibitor	STAT1 blocker	STAT3 activator
NC1=NC(=Nc2cccc(S(N)(=O)=O)c2)c2ccccc21	x	4.0	x	x
OC1=C(O)c2nc3cc(C(F)(F)F)ccc3nc21	x	n	x	x
c1ccc(NCC2OCc3ccccc3CO2)cc1	n	n	n	n
COc1ccc(NC(=O)N2CCN(S(C)(=O)=O)CC2)c(OC)c1	n	n	n	n
CC(C)(C)OC(=O)[C@H](Cc1ccccc1)NC(=O)c1nc[nH]c1C(=O)NC1CCN(C(=O)OC(C)(C)C)CC1	x	n	n	x
C=CCN(Cc1nc(-c2ccc(OC)c(OC)c2)oc1C)C1CCS(=O)(=O)C1 (stereo not given)	n	n	n	n
Cc1ccc(S(=O)(=O)N(C)C)cc1NC(=O)CN1C(=O)NC2(CCCc3ccccc32)C1=O (stereo not given)	n	n	n	n
Cn1c(/C=C/c2ccccc2)nc2ccccc21	89	n	75	n
COC(=O)c1ccc(Cl)c(NC(=O)c2ccc(-c3ccccc3)cc2)c1	n	n	n	135.6
O=C(/C=C\Nc1ccc2c(c1)OCO2)c1ccccn1	103.1	n	86.8	n
Cc1nn(-c2ccccc2Cl)c(Cl)c1/C=N/Nc1nc2ccccc2s1	73.2	n	n	n
COc1ccc(C2(CNS(=O)(=O)c3ccc(C)cc3)CCOCC2)cc1	x	n	x	x
Cc1ccc(-c2nc(=S)c3c(n2Cc2ccco2)CCCC3)cc1	n	n	n	143
COc1cc2c(cc1OC)CN(CC(=O)NC(=O)NC1CCCCC1)CC2	n	n	n	n
Cc1c(C(=O)NCc2ccc3c(c2)OCO3)oc2ccc(S(=O)(=O)N3CCC(C)CC3)cc12	n	n	n	n
CN(CC(=O)NCCN1CCN(c2ccccc2)CC1)S(=O)(=O)c1ccc2c(c1)CCC(=O)N2	n	n	n	n
CCCCCCCCCC(=O)Nc1cccnc1	n	n	n	n
COc1ccc(/C(N)=N/OC(=O)c2cccc([N+](=O)[O-])c2C)cc1	n	n	n	134
CC(C)N(C(=O)COC(=O)c1cccc(C(=O)OCC(=O)N(C(C)C)C(C)C)n1)C(C)C	n	n	n	n
CCOc1ccc2[nH]c3c(N4CCN(C(=O)c5ccco5)CC4)ncnc3c2c1	x	n	x	x
COc1ccccc1N/C=C/c1onc(C)c1[N+](=O)[O-]	87	n	76	n
CC1=NNC(=O)/C1=C\c1cn(-c2ccccc2)nc1-c1ccc(Cl)cc1	61.3	n	n	n
Cc1cc(C(C#N)c2ccccc2F)n2ncnc2n1 (stereo not given)	n	n	n	n
C/C(CC(=O)Nc1ccccn1)=N\NC(=O)C(=O)Nc1cccc(C)c1	n	n	n	n
C/C(=N\NC(=O)CC#N)c1ccc(Oc2ccccc2)cc1	n	n	n	n
SMILES	STAT3 inh	PERK inhibitor	STAT1 blocker	STAT3 activator
Fc1ccc(-c2nnc(NC3=NCCCCC3)o2)cc1	100.2	n	67.7	n
O=C(CN1CCOCC1)Nc1ccc([N+](=O)[O-])cc1Br	n	n	n	n
Clc1cc(Sc2ccc(Br)cc2)nnc1-c1ccccc1	n	n	n	138
COc1ccc(-c2nc3ccccc3s2)cc1	85	n	73	n
N#CC(c1cccc(Cl)c1)c1ccc2c(C(F)(F)F)cc(C(F)(F)F)nc2n1 (stereo not given)	86.2	n	60.5	n
COc1nc(-c2ccccc2)nnc1-c1ccccc1	n	n	n	153.0
CCOc1cc(N2CCOCC2)c(OCC)cc1NC(=O)COC(=O)c1cc2ccccc2cc1O	n	n	n	n
CC(C)Oc1ccc(CCC(=O)NNC(=O)CCC(=O)O)cc1	x	3.1	x	x
CCCc1nnc(NC(=O)CNc2ccc(F)cc2)s1	n	3.1	n	n
O=C(/C=C\Nc1ccc2c(c1)OCO2)c1ccc2c(c1)OCO2	60.0	n	51.1	n
COc1ccc(OC(=O)c2ccc3nsnc3c2)cc1	n	n	n	n
Cc1cc(C)nc(SCc2ccc(C(=O)O)o2)n1	n	3.1	n	n
N#C/C(=C(\O)Cc1ccccc1)c1nc2ccccc2[nH]1	n	n	n	n
COc1ccc(C2C(C(=O)c3ccccc3)N3c4ccccc4C=CC3C2[N+](=O)[O-])cc1 (stereo not given)	n	n	n	133
O=C1/C(=C\c2cccs2)Sc2ccc3ccccc3c21	n	n	n	180.3
Cc1cc(NC(=O)c2ccc(Cl)cc2)c(C)cc1O	n	n	n	n
Fc1ccc(Nc2nc(-c3cccnc3)cs2)cc1	n	n	n	157
O=C(/C=C1\NCC2c3ccccc3CCN2C1=O)c1ccccc1 (stereo not given)	n	n	n	133.7
Cc1cc(Nc2ccccc2)n(-c2ccc(C(=O)O)cc2)n1	n	n	n	n
Cc1cc(C)c(S(=O)(=O)Nc2cc(SCC(=O)O)c(O)c3ccccc23)cc1C	n	n	n	135
Cn1cc(NC(=O)Nc2ccc(C(F)(F)F)cc2)c(C(F)(F)F)n1	x	3.9	x	x
COC(=O)c1ccc2nc(Nc3nc4c(F)cc(F)cc4s3)sc2c1	94	n	70	n
CNc1ccc(S(=O)(=O)NCC(=O)OCC(=O)Nc2cccc(Cl)c2Cl)cc1[N+](=O)[O-]	n	n	n	n
CC1(C)CC(=O)C=C(NCCN2CCN(C(=S)Nc3ccccc3)CC2)C1	x	n	x	x
CCCCc1ccc(S(=O)(=O)NCCc2ccncc2)cc1	n	n	n	n
SMILES	STAT3 inh	PERK inhibitor	STAT1 blocker	STAT3 activator
CSC[C@@H]1NC(=S)N(c2ccc(C)cc2)C1=O	n	n	n	n
CCOC(=O)c1[nH]c2ccccc2c1NC(=O)C(CC)CC	n	n	n	n
O=C(Oc1ccc(N2C(=O)CCC2=O)cc1)c1ccccc1Cl	n	n	n	n
COc1ccc(CC(=O)Nc2nnc(C(C)C)s2)cc1OC	n	n	n	n
COc1ccc(C(=O)/C(C#N)=N/Nc2ccc([N+](=O)[O-])cc2)cc1	58.6	n	36.7	n
N#C/C(=C(/O)CCl)c1nc2ccccc2[nH]1	n	n	n	134.4
O=C(O)/C=C/c1ccc(S(=O)(=O)Nc2ccc(OCc3ccccc3)cc2)cc1	x	n	x	x
CCN(CC)CCCNC(=O)c1cc(-c2ccc(Cl)cc2)on1	n	n	n	n
O=C(N/N=C/c1cccc(F)c1)c1cc(-c2ccco2)nc2ccccc12	n	n	n	n
Cc1cnc(C(=O)Nc2cccc(S(=O)(=O)N(C)C)c2)cn1	n	n	n	n
CSc1nc(NC(C)(C)C)nc(Oc2ccc(=O)n(C)n2)n1	n	n	n	n
CCOC(=O)c1cc2ccc3ccccc3c2s1	n	n	n	203
CCCCn1cnc2c(=S)nc(N)[nH]c21	x	n	x	x
COC(=O)c1c(C)[nH]c(C(C)=O)c1C	n	3.0	n	n
CN(CC1CCCO1)S(=O)(=O)c1ccc(C(=O)Nc2nc3cc4c(cc3s2)OCO4)cc1 (stereo not given)	82.1	n	n	n
CCOC(=O)c1ccc2nc(Nc3nc4ccc(F)cc4s3)sc2c1	73	n	43	n
O=C(c1ccc(-c2nc3ccccc3s2)s1)N1CCOCC1	98	n	77	n
CC(c1ccccc1C(O)(c1ccccc1)c1ccccc1)N(C)C (stereo not given)	n	n	n	n
COc1ccc(NC(=O)c2c(Cl)n(C)c3ccccc23)cc1	n	n	n	144.0
CC1CCCC(C)N1C(=O)CSc1nc2ccccc2s1 (stereo not given)	n	n	n	133.4
